# Source: ChEMBL document CHEMBL2021852 (ACS Med Chem Lett, 2011)
# Calls of active or inactive are those of the source. The calls are words filed in the database; no cut-off is given here.
# Assays:
# [1] = target: T1, Renin (Homo sapiens, UniProt P00797); test: Inhibition of human recombinant renin using DABCYL-gamma-Abu-Ile-His-Pro-Phe-His-Leu-Val-Ile-His-Thr-EDANS as substrate for 60 mins by fluorimetry
# T1 sequence (P00797 whole entry): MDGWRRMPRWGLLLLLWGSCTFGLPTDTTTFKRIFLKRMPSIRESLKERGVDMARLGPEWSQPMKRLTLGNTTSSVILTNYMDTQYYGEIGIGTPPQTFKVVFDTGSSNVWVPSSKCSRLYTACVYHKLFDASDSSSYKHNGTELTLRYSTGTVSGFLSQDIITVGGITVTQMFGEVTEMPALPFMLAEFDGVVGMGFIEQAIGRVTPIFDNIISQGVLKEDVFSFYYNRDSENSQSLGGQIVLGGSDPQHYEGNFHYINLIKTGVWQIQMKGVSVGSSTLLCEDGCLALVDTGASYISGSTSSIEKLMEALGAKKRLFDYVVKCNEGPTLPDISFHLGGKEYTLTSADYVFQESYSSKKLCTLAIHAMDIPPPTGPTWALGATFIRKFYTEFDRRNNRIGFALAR
# Procedure, shortened: (§1)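 Purified recombinant human renin measured in buffer; each value is the average of at least two replicates.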
# [2] = target: T1, Renin; test: Inhibition of human recombinant renin using H-Asp-Arg-Val-Tyr-Ile-His-Pro-Phe-His-Leu-Val-Ile-His-Asn-OH as substrate assessed as formation of angiotensin1 product after 2 hrs by competive radioimmunoassay; procedure, shortened: as §1
# [3] = target: Cytochrome P450 3A4 (Homo sapiens, UniProt P08684); test: Inhibition of CYP3A4 using testosterone as substrate in human liver microsome for 20 mins by HPLC analysis; format: ADME, microsomes
# Sequence of Cytochrome P450 3A4 (P08684 whole entry): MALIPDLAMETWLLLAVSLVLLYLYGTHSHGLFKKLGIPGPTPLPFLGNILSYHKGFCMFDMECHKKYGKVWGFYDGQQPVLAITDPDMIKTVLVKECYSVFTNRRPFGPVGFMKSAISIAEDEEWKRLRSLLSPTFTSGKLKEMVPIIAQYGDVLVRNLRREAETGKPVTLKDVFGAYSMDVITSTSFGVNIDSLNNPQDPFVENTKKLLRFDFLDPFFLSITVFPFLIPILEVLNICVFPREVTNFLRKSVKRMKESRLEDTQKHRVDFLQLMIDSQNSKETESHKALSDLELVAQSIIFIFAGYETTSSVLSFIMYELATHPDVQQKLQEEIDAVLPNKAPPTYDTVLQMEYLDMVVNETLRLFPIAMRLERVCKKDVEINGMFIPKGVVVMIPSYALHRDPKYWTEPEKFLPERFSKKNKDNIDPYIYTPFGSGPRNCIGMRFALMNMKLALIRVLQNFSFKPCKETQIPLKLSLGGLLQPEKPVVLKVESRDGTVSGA
# Procedure, shortened: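 CYP3A4 inhibition measured in human liver microsomes; IC50 is the average of at least two replicates.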
# [4] = target: T1, Renin; test: Inhibition of renin in human plasma assessed as formation of angiotensin1 product after 90 mins by competitive radioimmunoassay
# Procedure, shortened: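 IC50 for renin inhibition determined in the presence of human plasma; each value is the average of at least two replicates.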
# [5] = target: T2, Cathepsin E (Homo sapiens) (UniProt P14091); test: Inhibition of human recombinant cathepsin E using Mca-GKPILFFRLK(Dnp)-D-Arg-NH2 as substrate at 10 uM incubated for 10 mins prior to substrate addition measured for 1 hr by FRET analysis
# T2 sequence (whole entry): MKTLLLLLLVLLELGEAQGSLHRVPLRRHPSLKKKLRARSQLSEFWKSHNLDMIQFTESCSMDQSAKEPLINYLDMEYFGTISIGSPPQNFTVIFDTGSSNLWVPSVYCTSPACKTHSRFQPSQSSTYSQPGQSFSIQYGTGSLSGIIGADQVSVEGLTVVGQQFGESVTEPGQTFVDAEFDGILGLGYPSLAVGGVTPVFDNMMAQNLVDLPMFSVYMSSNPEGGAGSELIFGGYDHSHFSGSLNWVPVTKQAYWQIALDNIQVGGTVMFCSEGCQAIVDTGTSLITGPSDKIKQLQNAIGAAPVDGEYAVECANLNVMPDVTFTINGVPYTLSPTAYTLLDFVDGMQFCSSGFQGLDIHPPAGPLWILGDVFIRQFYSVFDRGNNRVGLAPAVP
# [6] = tested on: Rattus norvegicus; test: Antihypertensive activity in double transgenic rat expressing human renin assessed as reduction in mean arterial blood pressure at 10 mg/kg, po after 24 hrs; format: functional, organism-based; set-up: dose 10 mg/kg; conditions: Artery
# Procedure, shortened: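 Double transgenic rats expressing human renin and angiotensinogen, with severe hypertension dependent on human renin, received 10 mg/kg orally. Mean arterial pressure was followed over time, including at t = 24 h.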
# [7] = target: Cathepsin D (Homo sapiens) (UniProt P07339); test: Inhibition of human cathepsin D using Mca-GKPILFFRLK(Dnp)-D-Arg-NH2 as substrate at 10 uM incubated for 10 mins prior to substrate addition measured for 1 hr by FRET analysis
# Sequence of Cathepsin D (Homo sapiens) (P07339 65-162 limits assumed): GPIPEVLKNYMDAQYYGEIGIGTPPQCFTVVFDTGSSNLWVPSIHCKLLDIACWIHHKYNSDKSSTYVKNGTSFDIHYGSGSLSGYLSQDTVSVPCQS
# Sequence of Cathepsin D (Homo sapiens) (P07339 169-412 limits assumed): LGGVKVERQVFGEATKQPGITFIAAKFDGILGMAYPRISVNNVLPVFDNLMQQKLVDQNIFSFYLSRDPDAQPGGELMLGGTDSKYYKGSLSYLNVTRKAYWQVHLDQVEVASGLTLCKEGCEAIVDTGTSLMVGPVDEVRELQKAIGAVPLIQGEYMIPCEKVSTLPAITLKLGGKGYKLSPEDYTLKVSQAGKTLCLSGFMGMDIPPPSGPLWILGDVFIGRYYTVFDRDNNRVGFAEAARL
# [8] = target: Beta-secretase 1 (Homo sapiens) (UniProt P56817); test: Inhibition of BACE using SEVNLDAEFK(Dnp)NH2 as substrate at 10 uM incubated for 10 mins prior to substrate addition measured for 1 hr by FRET analysis
# Sequence of Beta-secretase 1 (Homo sapiens) (P56817 whole entry): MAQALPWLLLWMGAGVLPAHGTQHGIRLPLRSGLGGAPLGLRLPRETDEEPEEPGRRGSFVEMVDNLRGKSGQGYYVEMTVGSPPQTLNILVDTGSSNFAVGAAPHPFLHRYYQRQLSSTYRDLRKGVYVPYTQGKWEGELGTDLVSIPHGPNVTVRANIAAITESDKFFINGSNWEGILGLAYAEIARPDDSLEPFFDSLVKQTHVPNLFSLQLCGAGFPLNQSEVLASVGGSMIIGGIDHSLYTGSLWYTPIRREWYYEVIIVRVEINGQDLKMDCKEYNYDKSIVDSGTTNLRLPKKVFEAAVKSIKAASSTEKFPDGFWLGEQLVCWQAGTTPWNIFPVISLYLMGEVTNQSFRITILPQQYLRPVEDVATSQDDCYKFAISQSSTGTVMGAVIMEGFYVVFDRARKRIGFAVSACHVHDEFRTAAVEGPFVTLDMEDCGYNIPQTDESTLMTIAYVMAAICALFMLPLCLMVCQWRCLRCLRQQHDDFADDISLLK
# [9] = Clearance in dog at 0.5 mg/kg, iv; format: ADME, organism-based, Canis lupus familiaris; set-up: dose 0.5 mg/kg, route intravenous; conditions: in vivo
# Procedure, shortened: (§2)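 Compounds were dosed as fumarate salts in separate intravenous and oral arms. Oral AUC(0–t), IV half-life, IV clearance, Vss and oral bioavailability (F) were derived from the plasma levels.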
# [10] = Oral bioavailability in dog at 1 mg/kg; format: ADME, organism-based, Canis lupus familiaris; conditions: in vivo; procedure, shortened: as §2
# [11] = Volume of distribution at steady state in rat at 2 mg/kg, iv and 10 mg/kg, po; format: ADME, organism-based; conditions: in vivo, read-out: Vdss; procedure, shortened: as §2
# [12] = Volume of distribution at steady state in dog at 0.5 mg/kg, iv and 1 mg/kg, po; format: ADME, organism-based, Canis lupus familiaris; conditions: in vivo, read-out: Vdss; procedure, shortened: as §2
# [13] = Half life in dog at 0.5 mg/kg, iv; format: ADME, organism-based, Canis lupus familiaris; set-up: dose 0.5 mg/kg, route intravenous; conditions: in vivo; procedure, shortened: as §2
# [14] = Clearance in rat at 2 mg/kg, iv; format: ADME, organism-based; set-up: dose 2 mg/kg, route intravenous; conditions: in vivo; procedure, shortened: as §2
# [15] = AUC (0 to t) in dog at 1 mg/kg, po; format: ADME, organism-based, Canis lupus familiaris; set-up: dose 1 mg/kg, route oral; conditions: plasma; procedure, shortened: as §2
# [16] = Oral bioavailability in cynomolgus monkey at 2 mg/kg; format: ADME, organism-based, Macaca fascicularis; conditions: in vivo; procedure, shortened: as §2
# [17] = AUC (0 to t) in cynomolgus monkey at 2 mg/kg, po; format: ADME, organism-based, Macaca fascicularis; set-up: dose 2 mg/kg, route oral; conditions: plasma; procedure, shortened: as §2
# [18] = Half life in cynomolgus monkey at 1 mg/kg, iv; format: ADME, organism-based, Macaca fascicularis; set-up: dose 1 mg/kg, route intravenous; conditions: in vivo; procedure, shortened: as §2
# [19] = Volume of distribution at steady state in cynomolgus monkey at 1 mg/kg, iv and 2 mg/kg, po; format: ADME, organism-based, Macaca fascicularis; conditions: in vivo, read-out: Vdss; procedure, shortened: as §2
# [20] = Clearance in cynomolgus monkey at 1 mg/kg, iv; format: ADME, organism-based, Macaca fascicularis; set-up: dose 1 mg/kg, route intravenous; conditions: in vivo; procedure, shortened: as §2
# [21] = Half life in rat at 2 mg/kg, iv; format: ADME, organism-based; set-up: dose 2 mg/kg, route intravenous; conditions: in vivo; procedure, shortened: as §2
# [22] = Volume of distribution at steady state in rat at 1.6 mg/kg, iv and 8.2 mg/kg, po; format: ADME, organism-based; conditions: in vivo, read-out: Vdss; procedure, shortened: as §2
# [23] = Oral bioavailability in rat at 8.2 mg/kg; format: ADME, organism-based; conditions: in vivo; procedure, shortened: as §2
# [24] = Clearance in rat at 1.6 mg/kg, iv; format: ADME, organism-based; set-up: dose 1.6 mg/kg, route intravenous; conditions: in vivo; procedure, shortened: as §2
# [25] = Half life in rat at 1.6 mg/kg, iv; format: ADME, organism-based; set-up: dose 1.6 mg/kg, route intravenous; conditions: in vivo; procedure, shortened: as §2
# [26] = AUC (0 to t) in rat at 8.2 mg/kg, po; format: ADME, organism-based; set-up: dose 8.2 mg/kg, route oral; conditions: plasma; procedure, shortened: as §2
# [27] = AUC (0 to t) in rat at 10 mg/kg, po; format: ADME, organism-based; set-up: dose 10 mg/kg, route oral; conditions: plasma; procedure, shortened: as §2
# [28] = Clearance in dog at 1 mg/kg, iv; format: ADME, organism-based, Canis lupus familiaris; set-up: dose 1 mg/kg, route intravenous; conditions: in vivo
# [29] = Half life in dog at 1 mg/kg, iv; format: ADME, organism-based, Canis lupus familiaris; set-up: dose 1 mg/kg, route intravenous; conditions: in vivo
# [30] = Clearance in rat at 0.8 mg/kg, iv; format: ADME, organism-based; set-up: dose 0.8 mg/kg, route intravenous; conditions: in vivo; procedure, shortened: as §2
# [31] = Oral bioavailability in rat at 4 mg/kg; format: ADME, organism-based; conditions: in vivo; procedure, shortened: as §2
# [32] = AUC (0 to t) in rat at 4 mg/kg, po; format: ADME, organism-based; set-up: dose 4 mg/kg, route oral; conditions: plasma; procedure, shortened: as §2
# [33] = Half life in rat at 0.8 mg/kg, iv; format: ADME, organism-based; set-up: dose 0.8 mg/kg, route intravenous; conditions: in vivo; procedure, shortened: as §2
# [34] = Volume of distribution at steady state in rat at 0.8 mg/kg, iv and 4 mg/kg, po; format: ADME, organism-based; conditions: in vivo, read-out: Vdss; procedure, shortened: as §2
compound,measurement,setting,value
CNC[C@H](CC1CCOCC1)NC(=O)N1CCC[C@@H]([C@@H](OCCNC(=O)OC)c2cccc(Cl)c2)C1,IC50,[1],6.2 nM
same,IC50,[2],1.7 nM
same,IC50,[3],> 30000 nM
same,IC50,[4],13.1 nM
CNC[C@H](CC1CCCCC1)NC(=O)N1CCC[C@@H]([C@@](O)(CCCCOC)c2cccc(Cl)c2F)C1,IC50,[1],0.73 nM
same,IC50,[4],9.4 nM
CN[C@H](CNC(=O)N1CCC[C@@H]([C@@H](OCCNC(=O)OC)c2cccc(Cl)c2)C1)C[C@H]1CCCOC1,inhibition,[5],< 10%
same,Activity,[6],Active
same,inhibition,[7],< 10%
same,inhibition,[8],< 10%
CN[C@H](CNC(=O)N1CCC[C@@H]([C@@H](OCCNC(=O)OC)c2cccc(Cl)c2)C1)C[C@H]1CCCOC1.O=C(O)/C=C/C(=O)O,clearance,[9],0.774 L/h/kg
same,bioavailability,[10],41%
same,Vd,[11],38 L/kg
same,Vd,[12],4 L/kg
same,half-life,[13],9.9 h
same,clearance,[14],7.68 L/h/kg
same,AUC(0-t),[15],0.484 µg·h/mL
same,bioavailability,[16],18%
same,AUC(0-t),[17],0.404 µg·h/mL
same,half-life,[18],12.3 h
same,Vd,[19],4.7 L/kg
same,clearance,[20],1.78 L/h/kg
same,half-life,[21],7.3 h
CNC[C@H](CC1CCCCC1)NC(=O)N1CCC[C@@H]([C@@](O)(CCCCOC)c2cccc(Cl)c2F)C1.O=C(O)/C=C/C(=O)O,Vd,[22],16 L/kg
same,bioavailability,[23],5.5%
same,clearance,[24],1.8 L/h/kg
same,half-life,[25],15.9 h
same,AUC(0-t),[26],0.226 µg·h/mL
COCCCOc1cc(C[C@@H](C[C@H](N)[C@@H](O)C[C@H](C(=O)NCC(C)(C)C(N)=O)C(C)C)C(C)C)ccc1OC.COCCCOc1cc(C[C@@H](C[C@H](N)[C@@H](O)C[C@H](C(=O)NCC(C)(C)C(N)=O)C(C)C)C(C)C)ccc1OC.O=C(O)/C=C/C(=O)O [ALISKIREN FUMARATE],bioavailability,[10],11%
same,AUC(0-t),[27],0.021 µg·h/mL
same,clearance,[28],0.66 L/h/kg
same,AUC(0-t),[15],0.149 µg·h/mL
same,half-life,[29],16.3 h
same,bioavailability,[16],1.4%
same,half-life,[18],14.7 h
same,clearance,[20],0.15 L/h/kg
same,half-life,[21],39.6 h
COCCCC[C@@](O)(c1cccc(Cl)c1F)[C@@H]1CCCN(C(=O)NC[C@@H](N)CC2CCCCC2)C1.O=C(O)/C=C/C(=O)O,clearance,[30],2.82 L/h/kg
same,bioavailability,[31],29.5%
same,AUC(0-t),[32],0.269 µg·h/mL
same,half-life,[33],51 h
same,Vd,[34],101 L/kg
CNC[C@@H](NC(=O)N1CCC[C@@H]([C@@H](OCCNC(=O)OC)c2cccc(Cl)c2)C1)[C@@H](O)C1CCCCC1,IC50,[1],0.33 nM
same,IC50,[2],0.15 nM
same,IC50,[3],7100 nM
same,IC50,[4],1.06 nM
